We go through 76 molecules from PubChem BioAssay AID489015 (The Scripps Research Institute Molecular Screening Center, 2010).

The source made the active and inactive calls.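 How the source made its calls: active means malaria parasite growth inhibition in red cells reaching a set limit in at least one replicate; inactive means below that limit in every replicate.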

In this assay the test system is P. falciparum 3D7 in RBCs, 3H-hypoxanthine incorporation, 48 h. Description: single-dose antimalarial blood-stage activity – cell-based, radiolabel, RBCs, powder samples, M18AAP inhibitor project, late-stage follow-up (AID 489015). Conditions: at 10 µM; hits give high values. The method, boiled down:
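Assay system – P. falciparum 3D7 in erythrocytes · Also added – 3H-hypoxanthine, 0.5 µCi/well · Compound – 10 µM single dose, DMSO ≤1% · Incubation – 48 h compound exposure, 37 °C, 5% CO2, 5% O2 · Signal – 3H-hypoxanthine uptake, beta counting · Repeats – triplicate wells, 2-3 experiments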
As for `CN1CCc2cccc3c2[C@@H]1Cc1ccc(O)c(O)c1-3`, the growth inhibition is 87%. As to `O=C(CSc1nc2ccccc2c(=O)[nH]1)c1ccc(O)c(O)c1`, the growth inhibition is 8.89% (inactive). For `O=C(CSc1nn(-c2ccccc2)c(=S)s1)Nn1cnnc1` the value was 0% (inactive); for `O=C(Nc1ccc(Cl)cc1Cl)Nn1cnnc1`, 0% (inactive); for `O=C(Nc1cccc(C(F)(F)F)c1)Nn1cnnc1`, 0% (inactive).

For `O=c1[nH]c(=S)[nH]c(O)c1/C=C1\C=c2ccccc2=N1`, the growth inhibition was 2.67% (inactive). On to `O=C(Nc1ccc(Br)cc1Cl)Nn1cnnc1`, for which the growth inhibition was 4.67% (inactive). With `COc1cccc2c(SCC(=O)N/N=C/c3ccc(O)c(O)c3)cc(C)nc12` the figure was 1.5% (inactive); with `O=c1[nH]c(CSc2ncn[nH]2)nc2ccccc12`, 1.83% (inactive). For `COC(=O)c1cc(C(=O)Nn2cnnc2)cc([N+](=O)[O-])c1` the value was 0% (inactive); for `COc1ccc(Cl)cc1NC(=O)Nn1cnnc1`, 5.83% (inactive). With `CCc1ccccc1NC(=S)Nn1cnnc1` the figure was 0% (inactive); with `Cc1ccc(Cl)cc1NC(=S)Nn1cnnc1`, 0% (inactive); with `Cc1ccc([N+](=O)[O-])cc1-c1[nH]c(-c2ccc(O)c(O)c2)nc1-c1ccccc1`, 4.11% (inactive). As for `O=C(CNC(=O)c1ccccc1)NCCc1ccc(O)c(O)c1`, the growth inhibition is 0.333% (inactive). For the molecule `Cc1nc2ccccn2c1C(=O)NNC(=O)Nc1ccccc1`, the growth inhibition was 0.667% (inactive). As to `CC1(C)CC(=O)c2c(oc3cc(O)c(O)cc23)C1`, the growth inhibition is 2.83% (inactive). With `CN1C(=O)N(c2cccc3ccccc23)C(n2cncn2)C1(C)C` (stereo unspecified) the figure was 0% (inactive).

As for `Oc1ccc(-c2csc(-c3ccccc3)n2)cc1O`, the growth inhibition is 20.6%. With `COc1ccc2nc(C)cc(SCC(=O)N/N=C/c3ccc(O)c(O)c3)c2c1` the figure was 3.22% (inactive). For the molecule `O=C(O)c1cn[nH]c1-n1cnnn1`, the growth inhibition is 3.83% (inactive).

Turning to `O=C(Nc1ccc([N+](=O)[O-])cc1)Nn1cnnc1`, the growth inhibition is 28.7% (inactive).

As to `O=C(Nc1cccc(Cl)c1Cl)Nn1cnnc1`, the growth inhibition is 1% (inactive). For the molecule `Oc1cc(O)c2c(c1)O[C@H](c1ccc(O)c(O)c1)[C@H](O)C2`, the growth inhibition is 1% (inactive). For `O=C(Nn1cnnc1)c1ccccc1-c1ccccc1` the value was 0.5% (inactive); for `NCCc1ccc(O)c(O)c1`, 0.5% (inactive). Consider `CS(=O)(=O)c1ccc2c(c1)sc1nc(=O)c(/C=C3/C=CC(=O)C(O)=C3)c(N)n12`, for which the growth inhibition was 22.6% (inactive). With `Cc1c(Cl)cccc1NC(=O)Nn1cnnc1` the figure was 9.17% (inactive); with `O=C(COc1ccccc1C(=O)N/N=C/c1ccc(O)c(O)c1)N/N=C/c1ccc(O)c(O)c1`, 66%; with `Cc1ccc(-n2c(O)c(/C=N/n3cnnc3)c3ccccc3c2=O)cc1`, 3.33% (inactive). `CCC(C)c1ccc(O)c(N)c1` (stereo unspecified): the growth inhibition is 95.1%. Take `O=C(CSc1ncn[nH]1)Nc1nc(-c2ccccc2)ns1`: the growth inhibition is 4.5% (inactive). For `COC(=O)CN(n1cnnc1)S(=O)(=O)c1ccccc1Cl` the value was 4.5% (inactive); for `COc1ccc(C(=O)n2cnnc2N)cc1`, 2.5% (inactive); for `O=C(Nc1ccccc1Cl)Nn1cnnc1`, 7.83% (inactive). For `OC(Cn1cnnc1)c1ccccc1` (stereo unspecified) the value was 0% (inactive); for `Oc1ccc(CCNc2c3ccccc3nc3ccccc23)cc1O`, 96.3%. For `O=C(NC(=S)Nn1cnnc1)c1ccccc1Br` the value was 0% (inactive). Turning to `CC1(C)CC2(CC(c3ccccc3F)c3ccc(O)c(O)c3O2)NC(=S)N1` (stereo unspecified), the growth inhibition is 0.167% (inactive). For `Oc1ccc(C2=Nn3c(nnc3-c3ccco3)SC2)cc1O` the value was 20.8% (inactive). With `COc1cc(Br)cc(/C=N/c2ncn[nH]2)c1O` the figure was 4.83% (inactive); with `Cc1cccc(NC(=S)Nn2cnnc2)c1C`, 16.5% (inactive); with `O=c1c2c([N+](=O)[O-])cc([N+](=O)[O-])cc2sn1Cc1ccccc1`, 5.11% (inactive).

Take `O=C(Nn1cnnc1)c1csc2ccccc12`: the growth inhibition was 0% (inactive).

As for `CCN(CC)S(=O)(=O)c1ccc(C(=O)Nn2cnnc2)cc1`, the growth inhibition was 0.5% (inactive).

For `O=C(O)CSc1ncn[nH]1`, the growth inhibition was 2.83% (inactive). With `Cc1nc(-c2ccc(O)c(O)c2)cs1`, the growth inhibition was 0.778% (inactive).

Take `O=C(Nc1cc(Cl)ccc1Cl)Nn1cnnc1`: the growth inhibition is 1.5% (inactive). Turning to `O=C(O)c1ccc(O)c(O)c1`, the growth inhibition is 7.17% (inactive). With `COc1cc([N+](=O)[O-])ccc1NC(=O)Nn1cnnc1` the figure was 0% (inactive). Take `CCOC(=O)C1=C(CS(=O)(=O)c2ccc(F)cc2)NC(=O)NC1c1ccc(O)c(O)c1` (stereo unspecified): the growth inhibition is 0.667% (inactive). With `CC(C)n1c(SCC(=O)Nc2nncs2)nnc1-c1ccco1` the figure was 1.33% (inactive). For `Cc1cc(C)n2c(=S)[nH]nc2n1` the value was 35.6%.

For the molecule `Nc1nncn1C(=O)CCCOc1ccc(Cl)cc1Cl`, the growth inhibition is 3.17% (inactive).

Regarding `O=C(CSc1ncn[nH]1)OCN1C(=O)c2ccccc2C1=O`, the growth inhibition was 3% (inactive). Turning to `Cc1cc(OCC(=O)Nn2cnnc2)ccc1Br`, the growth inhibition was 3.67% (inactive).

On to `S=C(Nc1cc(Cl)ccc1Cl)Nn1cnnc1`, for which the growth inhibition was 0% (inactive).

`O=C(Nc1ccc(Cl)c(Cl)c1)Nn1cnnc1`: the growth inhibition is 5.67% (inactive). For `Oc1ccc(-c2cn3ccccc3n2)cc1O` the value was 5.33% (inactive). `COc1cc([N+](=O)[O-])ccc1NC(=S)Nn1cnnc1`: the growth inhibition is 8.67% (inactive). In the case of `O=c1c(O)c(-c2ccc(O)c(O)c2)oc2cc(O)cc(O)c12`, the growth inhibition was 0% (inactive). For `Cc1cc(C)cc(C(=O)n2cnnc2N)c1` the value was 44.8%; for `Oc1ccc(/C=C/c2cc(O)cc(O)c2)cc1`, 1.33% (inactive). With `CC1=NNC(=O)/C1=C\c1cn(-c2ccccc2)nc1-c1ccc(F)cc1` the figure was 20.7% (inactive); with `COC(=O)CN(n1cnnc1)S(=O)(=O)c1ccccc1`, 1.67% (inactive). As for `Oc1ccc(-c2csc(-c3cccnc3)n2)cc1O`, the growth inhibition is 7.67% (inactive). With `COC(=O)CN(n1cnnc1)S(=O)(=O)c1ccc(C)cc1` the figure was 0% (inactive). For `Cc1cc(=O)[nH]c(SCC(=O)c2ccc(O)c(O)c2)n1` the value was 0.833% (inactive); for `O=[N+]([O-])c1cc([N+](=O)[O-])c2cccnc2c1Oc1ccccc1O`, 13.4% (inactive); for `O=C(CSc1nnc(-c2ccccc2)o1)Nn1cnnc1`, 11% (inactive). Consider `O=S(=O)(Nn1cnnc1)c1ccccc1`, for which the growth inhibition was 3% (inactive). Regarding `Cc1ccc(NC(=S)Nn2cnnc2)c(C)c1`, the growth inhibition is 0% (inactive). For `COc1ccc(NC(=O)NNC(=O)CCc2ccc(O)c(O)c2)cc1OC` the value was 5.67% (inactive); for `Br/C(C=Nn1cnnc1)=C\c1ccccc1`, 71.8%.

`Cc1ccc(Cl)cc1NC(=O)Nn1cnnc1`: the growth inhibition is 2.5% (inactive). With `COc1cccc(-c2cc(C(=O)Nn3cnnc3)c3ccccc3n2)c1` the figure was 7.11% (inactive).
